# Assay results as given in article PMC5629133 (Drugs in R&D, 2017).
# Where two headings read alike, the source gives them in different places.
# Assays:
# AGP A variant = AGP A variant (Homo sapiens, UniProt P19652); test: Screening: S-disopyramide binding with drug at 100-fold concentration; conditions: drug at 100-fold concentration of marker
# Summary of the method: (§1)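 Radiolabelled S-disopyramide or S-warfarin binding to human AGP was measured with and without test compound at 100-fold the marker concentration. Incubation was 15 min at 37 °C, followed by ultrafiltration at 2000×g and scintillation counting. Marker binding remaining at 100-fold inhibitor was taken as non-specific. Compounds cutting specific binding by more than 70% went forward to quantitative analysis.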
# AGP F1/S variant mixture = AGP F1/S variant mixture (Homo sapiens, UniProt P02763); test: Screening: S-warfarin binding with drug at 100-fold concentration; conditions: drug at 100-fold concentration of marker
# Summary of the method: as §1
# [1] = target: AGP F1/S variant mixture (S-warfarin binding site) (Homo sapiens, UniProt P02763); test: Competitive inhibition of S-warfarin binding to human AGP by ultrafiltration; conditions: among the drugs tested
# Summary of the method: (§2)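 Human AGP was incubated with radiolabelled S-warfarin or [3H]S-disopyramide, with a series of unlabelled marker levels and test compound at 9.62, 19.2 and 48.1 μM, for 15 min at 37 °C. Ultrafiltration ran at 2000×g for 5 min at 37 °C, with a 30,000 MW cut-off for disopyramide. Mixture and filtrate radioactivity were counted by scintillation. Ki came from a non-linear least-squares competitive inhibition model with a constant non-specific binding term.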
# human AGP variants = conditions: cited from earlier work; for Binding to AGP: used as positive controls
# AGP F1/S variants = AGP F1/S variants (Homo sapiens, UniProt P02763); test: Effect of other drugs on binding of tamsulosin to human AGP
# Summary of the method: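 Commercial human AGP was mixed with unlabelled tamsulosin (40–500 μM solutions added), [3H]tamsulosin, and test compound at 9.62, 19.2 and 48.1 μM, then incubated for 15 min at 37 °C. Ultrafiltration used a 5000 MW cut-off at 2000×g for 5 min at 37 °C. Mixture and filtrate were counted by liquid scintillation. Ki was fitted by non-linear least squares to a competitive inhibition model with non-specific binding held constant.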
# [2] = target: AGP A variant (S-disopyramide binding site) (Homo sapiens, UniProt P19652); conditions: among the drugs tested
# Summary of the method: as §2
smiles,measurement,setting,value
CCC(C)(C)C(=O)O[C@H]1C[C@@H](C)C=C2C=C[C@H](C)[C@H](CC[C@@H]3C[C@@H](O)CC(=O)O3)[C@H]21 [Simvastatin],Inhibition of binding of S-disopyramide,AGP A variant,markedly inhibited
same,Inhibition of binding of warfarin,AGP F1/S variant mixture,markedly inhibited
same,Binding affinity for the AGP F1/S variant mixture (S-warfarin binding site),[1],relatively high
CCOc1ccccc1OCCN[C@H](C)Cc1ccc(OC)c(S(N)(=O)=O)c1 [tamsulosin],Inhibition of binding of warfarin,AGP F1/S variant mixture,specifically inhibited
same,Binding affinity for the AGP F1/S variant mixture (S-warfarin binding site),[1],relatively high
same,AGP variant to which the drug binds,human AGP variants,binds specifically to the F1/S variants
CN(C)CCC=C1c2ccccc2CCc2ccccc21 [amitriptyline],Inhibition of binding of S-disopyramide,AGP A variant,specifically inhibited
same,Binding to AGP,human AGP variants,bind strongly to AGP
COc1ccc([C@@H]2Sc3ccccc3N(CCN(C)C)C(=O)[C@@H]2OC(C)=O)cc1 [diltiazem],Inhibition of binding of S-disopyramide,AGP A variant,specifically inhibited
CN(C)CCCN1c2ccccc2Sc2ccc(Cl)cc21 [chlorpromazine],AGP variant to which the drug binds,human AGP variants; separate AGP variants,to both variants
CSc1ccc2c(c1)N(CCC1CCCCN1C)c1ccccc1S2 (centres unmarked) [Thioridazine],Inhibition of binding of S-disopyramide,AGP A variant,markedly inhibited
same,Effect on binding of tamsulosin,AGP F1/S variants,significantly decreased
same,Inhibition of binding of warfarin,AGP F1/S variant mixture,markedly inhibited
same,Binding affinity for the AGP A variant (S-disopyramide binding site),[2],relatively high
same,Binding affinity for the AGP F1/S variant mixture (S-warfarin binding site),[1],relatively high
same,Binding to AGP,human AGP variants,bind strongly to AGP
CC[C@H]1OC(=O)[C@H](C)[C@@H](O[C@H]2C[C@@](C)(OC)[C@@H](O)[C@H](C)O2)[C@H](C)[C@@H](O[C@@H]2O[C@H](C)C[C@H](N(C)C)[C@H]2O)[C@](C)(O)C[C@@H](C)C(=O)[C@H](C)[C@@H](O)[C@]1(C)O [Erythromycin],Inhibition of binding of S-disopyramide,AGP A variant,markedly inhibited
same,Effect on binding of tamsulosin,AGP F1/S variants,significantly decreased
same,Inhibition of binding of warfarin,AGP F1/S variant mixture,markedly inhibited
CC(=O)CC(c1ccccc1)c1c(O)c2ccccc2oc1=O (centres unmarked) [warfarin],Effect on binding of tamsulosin,AGP F1/S variants,significantly decreased
same,AGP variant to which the drug binds,human AGP variants; separate AGP variants,to an F1/S variant mixture
CN(C)C(=O)C(CCN1CCC(O)(c2ccc(Cl)cc2)CC1)(c1ccccc1)c1ccccc1 [Loperamide],Inhibition of binding of S-disopyramide,AGP A variant,specifically inhibited
COc1ccc(Cl)cc1C(=O)NCCc1ccc(S(=O)(=O)NC(=O)NC2CCCCC2)cc1 [Glibenclamide],Inhibition of binding of S-disopyramide,AGP A variant,specifically inhibited
C=C[C@H]1C[N@@]2CC[C@H]1C[C@H]2[C@H](O)c1ccnc2ccc(OC)cc12 [Quinine],Inhibition of binding of S-disopyramide,AGP A variant,markedly inhibited
same,Inhibition of binding of warfarin,AGP F1/S variant mixture,markedly inhibited
same,Binding affinity for the AGP A variant (S-disopyramide binding site),[2],relatively high
CC/C(=C(\c1ccccc1)c1ccc(OCCN(C)C)cc1)c1ccccc1 [tamoxifen],Inhibition of binding of S-disopyramide,AGP A variant,specifically inhibited
same,Binding to AGP,human AGP variants,bind strongly to AGP
CC(C)N(CCC(C(N)=O)(c1ccccc1)c1ccccn1)C(C)C (centres unmarked) [disopyramide],AGP variant to which the drug binds,human AGP variants; separate AGP variants,bind specifically to the A variant
CN(C)CCCN1c2ccccc2CCc2ccccc21 [imipramine],AGP variant to which the drug binds,human AGP variants; separate AGP variants,bind specifically to the A variant
same,Binding to AGP,human AGP variants,bind strongly to AGP
COc1ccccc1OCCNCC(O)COc1cccc2[nH]c3ccccc3c12 (centres unmarked) [Carvedilol],Effect on binding of tamsulosin,AGP F1/S variants,significantly decreased
COC(=O)C1=C(C)NC(C)=C(C(=O)OCCN(C)Cc2ccccc2)C1c1cccc([N+](=O)[O-])c1 (centres unmarked) [Nicardipine],Inhibition of binding of S-disopyramide,AGP A variant,markedly inhibited
same,Inhibition of binding of warfarin,AGP F1/S variant mixture,markedly inhibited
same,Binding affinity for the AGP F1/S variant mixture (S-warfarin binding site),[1],relatively high
Clc1ccc(COC(Cn2ccnc2)c2ccc(Cl)cc2Cl)c(Cl)c1 (centres unmarked) [Miconazole],Inhibition of binding of S-disopyramide,AGP A variant,markedly inhibited
same,Inhibition of binding of warfarin,AGP F1/S variant mixture,markedly inhibited
CC(C)NCC(O)COc1cccc2ccccc12 (centres unmarked) [propranolol],Inhibition of binding of S-disopyramide,AGP A variant,markedly inhibited
same,Inhibition of binding of warfarin,AGP F1/S variant mixture,markedly inhibited
CCN(CC)CCCN(c1ccccc1)C1Cc2ccccc2C1 [Aprindine],Effect on binding of tamsulosin,AGP F1/S variants,significantly decreased
same,Binding affinity for the AGP A variant (S-disopyramide binding site),[2],relatively high
